Results reported in the RNAGym collection of RNA variant scans (doi:10.1126/science.aae0568).
This sample holds only a part of the variants without activity.

B1: tRNA (parent)
chain: GUUCCGUUGGCGUAAUGGUAACGCGUCUCCCUCCUAAGGAGAAGACUGCGGGUUCGAGUCCCGUACGGAACG

Variants of: B1
Assay: yeast fitness relative to wild type (ratio to wild type); higher = fitter; tRNA-Arg(CCU), competitive growth, 37 C, YPD
Procedure, shortened: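 Changes in genotype frequencies gave Darwinian fitness relative to wild type. Frequencies were read by 100-nucleotide paired-end sequencing of gene amplicons before and after pooled Saccharomyces cerevisiae strains, carrying tRNA-Arg(CCU) gene variants at the native locus, were competed in YPD at 37°C for 24 hours in six replicates. A genotype was kept only with ≥ 100 starting reads, and estimates < 0.5 were set to 0.5.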

Point of comparison: GUUCCGUUGGCGUAAUGGUAACGUGUCUCCCUCCUAAGAAGAAGACUGCGGGUUCGAGUCCCGUUCGGAACG [C24U G39A A65U], yeast fitness 0.528. Against it:
- GUUCCGUUGGCGUAAUGGUAACGCAUCUUCCUCCUAAGGAGAAGACUGCGGGUUCGAGUCCCGUGCGGAACG [G25A C29U A65G] — higher, 0.704
- GUUCCGUUGGCGUAAUGGUAACGUGUCUCCCUCCUAAGGAGAAGACUGUGGGUUCGAGGCCCGUACUGAACG [C24U C49U U59G G67U] — lower, ≤ 0.5
- GUUCCGUUGGCGUAAUGGUAACGCAUCUCACUCAUAAGGAGAAGACUGAGGGUUCGAGUCCGGUAUGGAGCG [G25A C30A C34A C49A C62G C66U A70G] — higher, 0.712
- GUUCCGUUGGCGUAAUGGUAACGUGUCUCCCUCCUAAGGAGAAGACUGCGGGUUCGAAUGCCGUACGGAACG [C24U G58A C60G] — higher, 0.897
- GUUCCGUUGGCGUAAUGGUAACGCAUCUCCUUCCUAACGAGAAGACUGCGGGUCCGAGUCCCGUACGGAACG [G25A C31U G38C U54C] — higher, 0.654
- GUUCCGUUGGCGUAAUGGUAACGUGUCUCCCACCUAAGGAGAAGACUGCGGGUACGAGUCCCGUACGGAACG [C24U U32A U54A] — lower, ≤ 0.5
- GUUCCGUUGGCGUAAUGGUAACGUGUCUCCCUCCUAAGGAGAAGACUGGGGGUUCGAGUCCCGUACGGAACG [C24U C49G] — higher, 0.724
- GUUCCGUUGGCGUAAUGGUAACGUGUCUCCCUCCUAAGGAGAAGACUGCGGGUUCGAAUCCCGUACGGAACG [C24U G58A] — higher, 0.988
- GUUCCGUUGGCGUAAUGGUAACGCAUCUUCCUCCUAAGGAGAAGACUGCGGGUUCGAGUACCGUACGGAACG [G25A C29U C60A] — higher, 0.728
- GUUCCGUUGGCGUAAUGGUAACGUGUCUCCCUCCUAAGGAGAAGACUGCGGGAUAGAGUCCCGUACGGAACG [C24U U53A C55A] — higher, 0.65
- GUUCCGUUGGCGUAAUGGUAACGCAUCUCCCUCCUAAGGAGAUGACUGCGGGUUCGAGUCACGUACGGAACG [G25A A43U C61A] — higher, 0.765
- GUUCCGUUGGCGUAAUGGUAACGCAUCUCACUCCUAAGGAGAAGGCUGCGGGUUCGAGUCCCGCACGGAACG [G25A C30A A45G U64C] — higher, 0.984
- GUUCCGUUGGCGUAAUGGUAACGUGUCUCCCUCCUAAGGACAAGACUGCGGGUUCGAGUCCCGUACGGAACG [C24U G41C] — higher, 0.847
- GUUCCGUUGGCGUAAUGGUAACGCAUCUUCCUCCUAAGGAGAAGACUGCGCGUUCGAGUCCCGUACGGAUCG [G25A C29U G51C A70U] — lower, ≤ 0.5
- GUUCCGUUGGCGUAAUGGUAACGUGUCUCCCUCCUAAGGAGAACACUGCGGGUUCGAGUCCCGUACGGAACG [C24U G44C] — higher, 0.825
- GUUCCGUUGGCGUAAUGGUAACGCAUCUGCCUCCUAAGGAGAAGACUACGGGUUCGAGUCCCGUACGGUACG [G25A C29G G48A A69U] — lower, ≤ 0.5
- GUUCCGUUGGCGUAAUGGUAACGUGUCUCCCUCCUAAGGAGAAGACUGGGGGUUCCAAUCCCGUACAGAACG [C24U C49G G56C G58A G67A] — lower, ≤ 0.5
- GUUCCGUUGGCGUAAUGGUAACGUGUCUCCCUCCUAAGGAGAAGACUGCGGGUUCAAGUACCGUACGGAACG [C24U G56A C60A] — higher, 0.594
- GUUCCGUUGGCGUAAUGGUAACGCAUCUCCCUCCUAAGGAGAAGACUGCGGGUUCGAGUCCCGUACGGACCG [G25A A70C] — higher, 1.05
- GUUCCGUUGGCGUAAUGGUAACGUGUCUCCCUCCUAAGGAGAAGACUGCGGGUUCGAGUCCCGUACAGAACG [C24U G67A] — higher, 0.913
- GUUCCGUUGGCGUAAUGGUAACGUGUCUCCCUCCUAAGGAGAAGACACCGGGUGCGAGUCCCGUCCGGAACG [C24U U47A G48C U54G A65C] — lower, ≤ 0.5
- GUUCCGUUGGCGUAAUGGUAACGUGUCCCCCUCCUAAGGAGAAGACUACGGGUUCGAGUCGCGUACGGAACG [C24U U28C G48A C61G] — lower, ≤ 0.5
- GUUCCGUUGGCGUAAUGGUAACGUGUCUCCCUCCUAAGGAGAAGACUGCGGGUUGGAGUCCCGUACAGAACG [C24U C55G G67A] — lower, ≤ 0.5
- GUUCCGUUGGCGUAAUGGUAACGUGGCUCCCUCCUGAGGAGAGGACUGCGGGUUCGAGUCCCGUACGGAACG [C24U U26G A36G A43G] — lower, ≤ 0.5
- GUUCCGUUGGCGUAAUGGUAACGCAUCUCACUCCUAAGGAGAAGACUGCGGGUUCGAGUCCCGUACGGAACG [G25A C30A] — higher, 0.836
- GUUCCGUUGGCGUAAUGGUAACGCAUCUCGCUCCUAAGGAGAAGACUGCGGGUUCGAGUCCCGUACGGAACG [G25A C30G] — higher, 0.636
- GUUCCGUUGGCGUAAUGGUAACGCAUCUCCAUCCUAAGGAGAACACUGCGGGUUCGAGUCCCGUACGGAACG [G25A C31A G44C] — higher, 0.597
- GUUCCGUUGGCGUAAUGGUAACGUGUCGCCCUCCUAAGGAGAAGACUACGGGUUCGAGUCCCGUACGGAACG [C24U U28G G48A] — lower, ≤ 0.5
- GUUCCGUUGGCGUAAUGGUAACGCAUCUCCUUCCUACGGAGAAGACUGCGGCUUCGAGUCCCGUACGGAACG [G25A C31U A37C G52C] — lower, ≤ 0.5
- GUUCCGUUGGCGUAAUGGUAACGUGUCUCCCUCCUAAGGAGAAGACUGCGGGAUCGAGUCCCGUACGGAACG [C24U U53A] — higher, 0.626
- GUUCCGUUGGCGUAAUGGUAACGUGCCUCCCUCCUAAGGAGAAGACUGCGGGUUCGAAUCCCGUACGGAACG [C24U U26C G58A] — higher, 1.01
- GUUCCGUUGGCGUAAUGGUAACGCAUCUCCCUCCUACGGAGAAGACUGCGGGUUCGAGUCCCGUACGGUACG [G25A A37C A69U] — higher, 0.684
- GUUCCGUUGGCGUAAUGGUAACGUGCAUCCCUCCUAAGGAGAAGACUGCGGGUUCGAGUCCCGUACGGUACG [C24U U26C C27A A69U] — lower, ≤ 0.5
- GUUCCGUUGGCGUAAUGGUAACGUGUCUCCCACCUAAGGAGAAGACUGCGGGUUCGAGUUCCGUACGGAACG [C24U U32A C60U] — lower, ≤ 0.5
- GUUCCGUUGGCGUAAUGGUAACGUAUCUCUCUCCUAAGGAGAAGAAUGCGGGUUCGAGUCCCGUACGGUACG [C24U G25A C30U C46A A69U] — higher, 0.611
- GUUCCGUUGGCGUAAUGGUAACGUGUCUCCCUCCUAAGCAGAAGACUGCGGGUUCGAGUCCCGUACGGAGCG [C24U G39C A70G] — lower, ≤ 0.5
- GUUCCGUUGGCGUAAUGGUAACGCAUCUCCCUCCUAAGGAGUAGACUGCGGGUUCGGGUCCCGUACGGAACG [G25A A42U A57G] — lower, ≤ 0.5
